Calls of active or inactive are those of the source. The calls are words filed in the database; no cut-off is given here.
How the values were obtained:
[1] = biological target: T1, Glycogen synthase kinase-3 beta (Homo sapiens, UniProt P49841); assay: Inhibition of recombinant GST-tagged GSK-3beta (unknown origin) expressed in Escherichia coli BL21 assessed as phosphate incorporation in CREB
Target sequence in this assay (P49841 whole entry): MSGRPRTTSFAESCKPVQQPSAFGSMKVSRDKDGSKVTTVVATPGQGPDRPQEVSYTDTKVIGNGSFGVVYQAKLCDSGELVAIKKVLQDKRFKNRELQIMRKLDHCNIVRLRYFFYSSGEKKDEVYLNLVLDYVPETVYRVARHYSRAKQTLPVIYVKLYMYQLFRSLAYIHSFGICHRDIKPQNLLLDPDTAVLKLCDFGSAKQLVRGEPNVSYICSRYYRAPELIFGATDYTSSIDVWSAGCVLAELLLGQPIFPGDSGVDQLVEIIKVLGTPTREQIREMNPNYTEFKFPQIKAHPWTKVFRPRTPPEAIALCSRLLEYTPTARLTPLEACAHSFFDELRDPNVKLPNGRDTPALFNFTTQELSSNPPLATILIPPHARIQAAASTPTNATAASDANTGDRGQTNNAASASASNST

[2] = biological target: T1, Glycogen synthase kinase-3 beta; assay: Inhibition of recombinant GST-tagged GSK-3beta (unknown origin) expressed in Escherichia coli BL21 assessed as phosphate incorporation in CREB at 20 ug/mL relative to control
Procedure, shortened: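 GST-GSK-3β expressed in E. coli BL21-CodonPlus (DE3), purified by GSTrap and thrombin-cleaved. Activity measured by Z'-LYTE kinase assay at 50 nM final enzyme. Run in triplicate with blanks subtracted. Activity given as pmol phosphate incorporated into CREB per minute or as percent of maximal activity.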
Target sequence in this assay (P49841 whole entry, looked up): as the sequence (P49841 whole entry) above

[3] = biological target: Mitogen-activated protein kinase 3 (Homo sapiens, UniProt P27361); assay: Inhibition of recombinant ERK1 (unknown origin) expressed in Escherichia coli
Sequence of Mitogen-activated protein kinase 3 (P27361 whole entry): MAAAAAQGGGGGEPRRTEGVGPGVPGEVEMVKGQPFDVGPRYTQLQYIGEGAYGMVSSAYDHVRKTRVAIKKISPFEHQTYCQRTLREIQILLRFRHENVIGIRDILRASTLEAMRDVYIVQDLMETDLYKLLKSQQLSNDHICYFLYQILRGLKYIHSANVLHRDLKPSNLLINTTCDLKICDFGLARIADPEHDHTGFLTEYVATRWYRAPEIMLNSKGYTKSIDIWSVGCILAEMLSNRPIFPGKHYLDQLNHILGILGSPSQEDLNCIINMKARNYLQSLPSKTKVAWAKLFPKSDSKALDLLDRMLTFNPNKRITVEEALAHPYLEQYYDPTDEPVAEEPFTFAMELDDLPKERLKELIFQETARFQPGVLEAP
Procedure, shortened: (§1)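 E. coli-expressed recombinant kinase tested in a Z'-LYTE kinase assay kit.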

Aurora kinase A = biological target: T2, Aurora kinase A (Homo sapiens, UniProt O14965); assay: Inhibition of recombinant aurora kinase A (unknown origin) expressed in Escherichia coli; procedure, shortened: as §1
T2 sequence (O14965 whole entry): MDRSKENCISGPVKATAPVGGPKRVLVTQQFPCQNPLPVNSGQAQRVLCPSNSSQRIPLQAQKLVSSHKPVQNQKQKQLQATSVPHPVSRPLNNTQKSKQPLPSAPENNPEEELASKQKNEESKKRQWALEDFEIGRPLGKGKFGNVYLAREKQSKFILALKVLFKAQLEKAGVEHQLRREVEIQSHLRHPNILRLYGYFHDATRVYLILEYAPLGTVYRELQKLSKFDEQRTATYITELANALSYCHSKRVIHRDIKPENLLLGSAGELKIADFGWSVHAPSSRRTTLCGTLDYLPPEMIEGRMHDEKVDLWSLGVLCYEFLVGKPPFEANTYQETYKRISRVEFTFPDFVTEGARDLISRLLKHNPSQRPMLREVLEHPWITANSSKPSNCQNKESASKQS

[4] = biological target: T3, Inhibitor of nuclear factor kappa-B kinase subunit beta (Homo sapiens, UniProt O14920); assay: Inhibition of recombinant IKK2 (unknown origin) expressed in baculovirus expression system
T3 sequence (O14920 whole entry): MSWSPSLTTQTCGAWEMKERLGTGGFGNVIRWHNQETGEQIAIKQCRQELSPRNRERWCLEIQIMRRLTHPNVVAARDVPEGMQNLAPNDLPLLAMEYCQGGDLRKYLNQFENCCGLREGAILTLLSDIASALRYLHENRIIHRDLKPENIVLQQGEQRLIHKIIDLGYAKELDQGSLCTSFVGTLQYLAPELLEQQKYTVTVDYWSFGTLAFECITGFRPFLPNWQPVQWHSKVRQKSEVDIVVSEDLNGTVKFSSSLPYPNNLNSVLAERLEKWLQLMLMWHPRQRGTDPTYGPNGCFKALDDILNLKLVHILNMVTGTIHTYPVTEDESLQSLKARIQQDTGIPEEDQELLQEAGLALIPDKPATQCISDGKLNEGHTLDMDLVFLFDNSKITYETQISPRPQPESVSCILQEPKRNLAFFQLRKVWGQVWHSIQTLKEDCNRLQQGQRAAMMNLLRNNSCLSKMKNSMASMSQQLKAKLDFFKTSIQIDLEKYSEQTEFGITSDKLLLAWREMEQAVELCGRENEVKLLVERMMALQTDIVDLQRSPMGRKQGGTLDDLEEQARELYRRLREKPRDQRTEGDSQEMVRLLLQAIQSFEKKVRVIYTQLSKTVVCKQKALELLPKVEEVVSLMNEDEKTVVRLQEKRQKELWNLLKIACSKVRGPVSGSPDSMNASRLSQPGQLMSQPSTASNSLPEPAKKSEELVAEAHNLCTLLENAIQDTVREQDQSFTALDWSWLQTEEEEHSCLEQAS
Procedure, shortened: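 Recombinant kinase expressed in the Bac-to-Bac baculovirus system, tested in a Z'-LYTE kinase assay kit.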

[5] = biological target: T1, Glycogen synthase kinase-3 beta; assay: Inhibition of GSK-3beta in human SH-SY5Y cells assessed as reduction of amyloid beta (25 to 35)-induced Tau hyperphosphorylation at Ser396 at 10 uM incubated for 1 hr prior to amyloid beta (25 to 35) induction measured after 6 hrs by Western blotting analysis; type: cell-based
Procedure, shortened: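 SH-SY5Y cells (ATCC) in 1:1 DMEM:Ham's F12 with 10% FBS and 1% penicillin/streptomycin, 5% CO2. Grown to ~80% confluence, serum-deprived 12 h, inhibitor added 1 h before Aβ25–35 for another 6 h. Lysed in SDS loading buffer, run on 10% SDS-PAGE, blotted to PVDF, probed with rabbit anti-Tau pS396, ECL detection.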
Target sequence in this assay (P49841 whole entry, looked up): as the sequence (P49841 whole entry) above

[6] = biological target: Dual specificity mitogen-activated protein kinase kinase 1 (Homo sapiens, UniProt Q02750); assay: Inhibition of recombinant MEK1 (unknown origin) expressed in Escherichia coli; procedure, shortened: as §1
Sequence of Dual specificity mitogen-activated protein kinase kinase 1 (Q02750 whole entry): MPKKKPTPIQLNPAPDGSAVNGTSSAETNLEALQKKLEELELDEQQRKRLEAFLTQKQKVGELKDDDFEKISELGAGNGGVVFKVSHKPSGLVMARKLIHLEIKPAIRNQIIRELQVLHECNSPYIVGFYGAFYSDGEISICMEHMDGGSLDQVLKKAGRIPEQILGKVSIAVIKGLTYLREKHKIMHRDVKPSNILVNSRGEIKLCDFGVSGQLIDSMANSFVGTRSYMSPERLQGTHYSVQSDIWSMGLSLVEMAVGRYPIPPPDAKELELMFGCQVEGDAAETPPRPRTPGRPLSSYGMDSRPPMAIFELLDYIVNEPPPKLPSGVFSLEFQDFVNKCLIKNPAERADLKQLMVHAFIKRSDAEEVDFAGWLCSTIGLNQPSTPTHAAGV

[7] = biological target: T4, Protein kinase C epsilon type (Homo sapiens, UniProt Q02156); assay: Inhibition of recombinant PKCE (unknown origin) expressed in baculovirus expression system
T4 sequence (Q02156 whole entry): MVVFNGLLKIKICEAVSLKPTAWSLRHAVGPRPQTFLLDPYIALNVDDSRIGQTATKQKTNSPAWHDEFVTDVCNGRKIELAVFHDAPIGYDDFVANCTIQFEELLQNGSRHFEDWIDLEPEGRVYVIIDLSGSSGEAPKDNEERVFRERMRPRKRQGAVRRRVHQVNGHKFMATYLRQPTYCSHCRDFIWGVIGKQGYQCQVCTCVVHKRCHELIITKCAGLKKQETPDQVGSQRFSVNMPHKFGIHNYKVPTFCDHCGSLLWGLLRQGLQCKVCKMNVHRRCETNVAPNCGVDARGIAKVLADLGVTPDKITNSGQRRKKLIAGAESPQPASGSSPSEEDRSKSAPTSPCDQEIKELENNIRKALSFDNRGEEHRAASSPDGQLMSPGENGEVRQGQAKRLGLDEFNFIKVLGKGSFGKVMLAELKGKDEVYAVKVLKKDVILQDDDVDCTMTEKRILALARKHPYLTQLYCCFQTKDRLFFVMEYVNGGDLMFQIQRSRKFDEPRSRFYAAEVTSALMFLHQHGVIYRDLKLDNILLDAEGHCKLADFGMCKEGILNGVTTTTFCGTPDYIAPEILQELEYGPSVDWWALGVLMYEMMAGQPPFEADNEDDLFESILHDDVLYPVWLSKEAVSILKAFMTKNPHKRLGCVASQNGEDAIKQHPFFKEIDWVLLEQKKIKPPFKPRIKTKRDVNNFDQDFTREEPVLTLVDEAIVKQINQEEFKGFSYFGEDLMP

Compound	IC50 [1] [µM]	inhibition [5]	other results
Cn1cc(C2=C(c3nn(CCCCn4ccnc4)c4ncccc34)C(=O)NC2=O)c2ccccc21	0.96		
NC(=O)NN1C(=O)C(c2c[nH]c3ccccc23)=C(c2n[nH]c3ncccc23)C1=O			inhibition [2]: -6.81%
CC(C)CN1C(=O)C(c2c[nH]c3ccccc23)=C(c2n[nH]c3ncccc23)C1=O			inhibition [2]: 45.7%
Cn1cc(C2=C(c3nn(CCn4ccnc4)c4ncccc34)C(=O)NC2=O)c2ccccc21	0.81	Active	IC50 [3]: > 40 µM; IC50 (Aurora kinase A): > 40 µM; IC50 [4]: > 40 µM; IC50 [6]: > 40 µM; IC50 [7]: > 40 µM
Cn1cc(C2=C(c3nn(CCCN4CCOCC4)c4ncccc34)C(=O)NC2=O)c2ccccc21	0.75	Active	
NN1C(=O)C(c2c[nH]c3ccccc23)=C(c2n[nH]c3ncccc23)C1=O			inhibition [2]: 28.6%
Cn1cc(C2=C(c3n[nH]c4ncccc34)C(=O)NC2=O)c2ccccc21	12.3		
NC(=S)NN1C(=O)C(c2c[nH]c3ccccc23)=C(c2n[nH]c3ncccc23)C1=O			inhibition [2]: 33.7%
O=C1NC(=O)C(c2nn(CCCN3CCOCC3)c3ncccc23)=C1c1c[nH]c2ccccc12	0.83	Active	
O=CNN1C(=O)C(c2c[nH]c3ccccc23)=C(c2n[nH]c3ncccc23)C1=O			inhibition [2]: -7.42%
C=Cn1cc(C2=C(c3nn(CCCN4CCOCC4)c4ncccc34)C(=O)NC2=O)c2ccccc21	8.84		
C=CCn1cc(C2=C(c3nn(CCCN4CCOCC4)c4ncccc34)C(=O)NC2=O)c2ccccc21	0.96		
CN1CCN(CCCn2nc(C3=C(c4cn(C)c5ccccc45)C(=O)NC3=O)c3cccnc32)CC1	3.34		
CC(C)n1cc(C2=C(c3nn(CCCN4CCOCC4)c4ncccc34)C(=O)NC2=O)c2ccccc21	0.38	Active	IC50 [3]: > 40 µM; IC50 (Aurora kinase A): > 40 µM; IC50 [4]: > 40 µM; IC50 [6]: > 40 µM; IC50 [7]: > 40 µM
Cn1cc(C2=C(c3nn(CCN4CCOCC4)c4ncccc34)C(=O)NC2=O)c2ccccc21	0.36	Active	IC50 [3]: > 40 µM; IC50 (Aurora kinase A): > 40 µM; IC50 [4]: > 40 µM; IC50 [6]: > 40 µM; IC50 [7]: > 40 µM
Cn1cc(C2=C(c3nn(CCCO)c4ncccc34)C(=O)NC2=O)c2ccccc21	1.09	Active	
Cn1cc(C2=C(c3nn(CCCN4CCCCC4)c4ncccc34)C(=O)NC2=O)c2ccccc21	2.66		
O=C1NC(=O)C(c2nn(CCCN3CCOCC3)c3ncccc23)=C1c1cn(CCCn2ccnc2)c2ccccc12	0.68	inactive	
O=C1C(c2c[nH]c3ccccc23)=C(c2n[nH]c3ncccc23)C(=O)N1c1ccccc1			inhibition [2]: 4.14%
O=C1NC(=O)C(c2n[nH]c3ncccc23)=C1c1c[nH]c2ccccc12	7.31		
O=C1NC(=O)C(c2nn(CCCN3CCOCC3)c3ncccc23)=C1c1cn(Cc2ccccc2)c2ccccc12	1.9		
CN(C)CCCn1nc(C2=C(c3cn(C)c4ccccc34)C(=O)NC2=O)c2cccnc21	5.69		
Cn1cc(C2=C(c3nn(CCCCN4CCOCC4)c4ncccc34)C(=O)NC2=O)c2ccccc21	0.46		
Cn1cc(C2=C(c3nn(CCCn4ccnc4)c4ncccc34)C(=O)NC2=O)c2ccccc21	4.89		
COC(=O)CN1C(=O)C(c2c[nH]c3ccccc23)=C(c2n[nH]c3ncccc23)C1=O			inhibition [2]: 51.5%
O=C1NC(=O)C(c2nn(CCCN3CCOCC3)c3ncccc23)=C1c1cn(CCCN2CCOCC2)c2ccccc12	1.29	inactive	
